According to ChEMBL document CHEMBL5705899 (Biochem J, 2014):
The source made the active and inactive calls. No cut-off for these calls is given here.

How the values were obtained:
[1] = molecular target: Serine/threonine-protein kinase SIK2 (Homo sapiens) (UniProt Q9H0K1); assay: Inhibition of human SNF1LK2 at 1 uM using RBER-CHKtide as substrate in presence of 33P-ATP by ProQinase assay
[2] = molecular target: Serine/threonine-protein kinase PINK1, mitochondrial (Homo sapiens) (UniProt Q9BXM7); assay: Inhibition of recombinant human N-terminal MBP-tagged PINK1 (1 to 570 residues) expressed in Escherichia coli assessed as remaining activity at 1 uM using KKSRGDYMTMQIG as substrate incubated for 30 mins in presence of [gamma-33P]ATP by filter binding method relative to control
Serine/threonine-protein kinase PINK1, mitochondrial (Homo sapiens), sequence (Q9BXM7 whole entry, the tested form may be a part): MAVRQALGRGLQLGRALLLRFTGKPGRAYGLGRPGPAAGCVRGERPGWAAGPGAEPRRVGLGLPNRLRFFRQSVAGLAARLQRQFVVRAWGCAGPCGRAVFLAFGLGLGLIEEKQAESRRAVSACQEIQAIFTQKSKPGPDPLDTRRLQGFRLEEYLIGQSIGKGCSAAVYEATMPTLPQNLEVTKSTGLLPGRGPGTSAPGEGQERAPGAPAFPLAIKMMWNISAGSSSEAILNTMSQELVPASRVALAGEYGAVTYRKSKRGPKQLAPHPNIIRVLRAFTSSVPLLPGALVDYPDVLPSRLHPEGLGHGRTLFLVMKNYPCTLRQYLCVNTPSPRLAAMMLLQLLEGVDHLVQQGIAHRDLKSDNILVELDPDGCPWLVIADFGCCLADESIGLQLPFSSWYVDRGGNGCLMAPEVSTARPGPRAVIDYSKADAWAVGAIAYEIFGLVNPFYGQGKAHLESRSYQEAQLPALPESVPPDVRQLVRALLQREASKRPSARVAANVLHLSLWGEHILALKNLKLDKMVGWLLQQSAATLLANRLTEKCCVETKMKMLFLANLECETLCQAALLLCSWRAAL

[3] = molecular target: T1, 3-phosphoinositide-dependent protein kinase 1 (Homo sapiens) (UniProt O15530); assay: Inhibition of human PDK1 at 1 uM using bio-4xCHKT as substrate in presence of 33P-ATP by ProQinase assay
T1 sequence (whole entry): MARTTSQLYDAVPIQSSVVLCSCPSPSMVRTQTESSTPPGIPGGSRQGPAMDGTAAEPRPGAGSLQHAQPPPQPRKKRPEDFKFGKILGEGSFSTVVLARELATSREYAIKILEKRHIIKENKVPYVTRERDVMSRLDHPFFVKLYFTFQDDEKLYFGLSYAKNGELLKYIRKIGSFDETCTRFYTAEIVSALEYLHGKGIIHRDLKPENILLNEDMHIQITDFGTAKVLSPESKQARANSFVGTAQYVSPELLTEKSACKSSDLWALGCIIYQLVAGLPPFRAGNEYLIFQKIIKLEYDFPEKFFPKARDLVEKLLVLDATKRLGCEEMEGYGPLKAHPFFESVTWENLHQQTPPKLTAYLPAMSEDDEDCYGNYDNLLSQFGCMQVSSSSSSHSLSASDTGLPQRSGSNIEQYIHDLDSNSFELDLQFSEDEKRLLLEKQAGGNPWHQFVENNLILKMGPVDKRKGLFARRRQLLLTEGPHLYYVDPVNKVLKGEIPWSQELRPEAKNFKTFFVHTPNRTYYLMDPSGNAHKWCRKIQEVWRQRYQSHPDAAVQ

[4] = molecular target: Eukaryotic translation initiation factor 2-alpha kinase 3 (Homo sapiens) (UniProt Q9NZJ5); assay: Inhibition of recombinant human N-terminal GST-tagged EIF2AK3 (536 to 1116 residues) expressed in Escherichia coli assessed as remaining activity at 1 uM using MBP as substrate incubated for 30 mins in presence of [gamma-33P]ATP by filter binding method relative to control
Eukaryotic translation initiation factor 2-alpha kinase 3 (Homo sapiens), sequence (Q9NZJ5 whole entry, the tested form may be a part): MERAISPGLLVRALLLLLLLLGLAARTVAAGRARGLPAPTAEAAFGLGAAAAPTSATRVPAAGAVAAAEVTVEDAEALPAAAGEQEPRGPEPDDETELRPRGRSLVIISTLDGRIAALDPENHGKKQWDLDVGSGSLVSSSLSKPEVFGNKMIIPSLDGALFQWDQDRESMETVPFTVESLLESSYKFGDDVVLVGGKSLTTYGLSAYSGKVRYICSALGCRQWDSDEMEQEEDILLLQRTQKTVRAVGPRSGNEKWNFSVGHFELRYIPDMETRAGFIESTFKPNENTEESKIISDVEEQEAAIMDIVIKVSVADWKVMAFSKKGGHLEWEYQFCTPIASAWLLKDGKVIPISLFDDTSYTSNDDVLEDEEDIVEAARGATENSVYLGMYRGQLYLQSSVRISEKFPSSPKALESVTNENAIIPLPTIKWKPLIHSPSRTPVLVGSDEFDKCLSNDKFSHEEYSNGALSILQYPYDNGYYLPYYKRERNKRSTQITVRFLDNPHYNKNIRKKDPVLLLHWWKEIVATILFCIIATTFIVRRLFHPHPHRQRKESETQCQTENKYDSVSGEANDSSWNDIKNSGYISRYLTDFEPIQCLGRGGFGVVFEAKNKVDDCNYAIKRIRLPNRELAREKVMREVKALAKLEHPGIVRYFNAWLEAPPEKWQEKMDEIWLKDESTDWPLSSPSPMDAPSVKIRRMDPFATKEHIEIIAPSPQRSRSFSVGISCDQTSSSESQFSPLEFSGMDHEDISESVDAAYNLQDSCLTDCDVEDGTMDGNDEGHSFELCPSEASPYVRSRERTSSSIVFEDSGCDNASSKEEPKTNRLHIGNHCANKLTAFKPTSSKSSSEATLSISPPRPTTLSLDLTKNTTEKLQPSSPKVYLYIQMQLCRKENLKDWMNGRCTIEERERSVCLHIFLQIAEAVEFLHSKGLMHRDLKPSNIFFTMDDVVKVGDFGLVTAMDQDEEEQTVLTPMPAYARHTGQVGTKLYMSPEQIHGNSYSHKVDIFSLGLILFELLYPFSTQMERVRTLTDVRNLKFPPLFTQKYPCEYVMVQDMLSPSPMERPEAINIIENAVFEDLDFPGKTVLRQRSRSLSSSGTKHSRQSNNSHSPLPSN

[5] = molecular target: Glycogen synthase kinase-3 beta (Homo sapiens) (UniProt P49841); assay: (§1) Inhibition of recombinant human His6-tagged GSK3beta (2 to 420 residues) expressed in baculovirus infected Sf21 cells assessed as remaining activity at 1 uM using phospho-GS2 peptide as substrate incubated for 30 mins in presence of [gamma-33P]ATP by filter binding method relative to control
[6] = molecular target: Cyclin-dependent kinase 4/cyclin D1 (Homo sapiens) (UniProt P11802+P24385); assay: Inhibition of human CDK4/CyclinD1 at 1 uM using RBER-CHKtide, as substrate in presence of 33P-ATP by ProQinase assay; type: protein-complex assay
[7] = molecular target: Proto-oncogene tyrosine-protein kinase ROS (Homo sapiens) (UniProt P08922); assay: Inhibition of human ROS at 1 uM using poly(Ala,Glu,Lys,Tyr) as substrate in presence of 33P-ATP by ProQinase assay
[8] = molecular target: CDK9/Cyclin K (Homo sapiens) (UniProt P50750+O75909); assay: Inhibition of human CDK9/CycK at 1 uM using RBER-CHKtide as substrate in presence of 33P-ATP by ProQinase assay; type: protein-complex assay
[9] = molecular target: Serine/threonine-protein kinase 4 (Homo sapiens) (UniProt Q13043); assay: Inhibition of human MST1 at 1 uM using RB-CTF as substrate in presence of 33P-ATP by ProQinase assay
[10] = molecular target: Serine/threonine-protein kinase MARK2 (Homo sapiens) (UniProt Q7KZI7); assay: Inhibition of human MARK2 at 1 uM using RBER-CHKtide as substrate in presence of 33P-ATP by ProQinase assay
Serine/threonine-protein kinase MARK2 (Homo sapiens), sequence (Q7KZI7 whole entry): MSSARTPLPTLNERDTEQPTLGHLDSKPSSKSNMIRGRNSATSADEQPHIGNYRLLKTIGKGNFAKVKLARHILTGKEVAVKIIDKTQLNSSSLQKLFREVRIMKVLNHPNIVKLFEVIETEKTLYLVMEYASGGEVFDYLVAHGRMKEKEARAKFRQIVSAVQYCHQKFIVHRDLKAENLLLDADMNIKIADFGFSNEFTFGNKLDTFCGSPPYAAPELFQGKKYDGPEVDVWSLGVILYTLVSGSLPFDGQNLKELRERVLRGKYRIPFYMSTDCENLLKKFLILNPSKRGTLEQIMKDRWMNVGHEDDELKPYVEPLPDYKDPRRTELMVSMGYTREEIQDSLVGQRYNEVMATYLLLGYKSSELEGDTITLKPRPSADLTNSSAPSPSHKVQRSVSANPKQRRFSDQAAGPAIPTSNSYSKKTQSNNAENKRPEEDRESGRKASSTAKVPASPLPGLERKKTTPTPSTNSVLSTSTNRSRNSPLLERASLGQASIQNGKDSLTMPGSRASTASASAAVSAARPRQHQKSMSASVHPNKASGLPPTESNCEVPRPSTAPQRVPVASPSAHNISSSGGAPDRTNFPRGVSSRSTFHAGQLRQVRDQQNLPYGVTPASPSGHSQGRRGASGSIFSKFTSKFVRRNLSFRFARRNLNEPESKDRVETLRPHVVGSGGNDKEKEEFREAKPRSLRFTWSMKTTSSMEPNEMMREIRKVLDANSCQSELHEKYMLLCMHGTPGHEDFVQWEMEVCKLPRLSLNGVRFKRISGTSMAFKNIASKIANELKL

[11] = molecular target: Serine/threonine-protein kinase 3 (Homo sapiens) (UniProt Q13188); assay: Inhibition of human MST2 at 1 uM using RB-CTF as substrate in presence of 33P-ATP by ProQinase assay
[12] = molecular target: Serine/threonine-protein kinase MARK2 (Homo sapiens) (UniProt Q7KZI7); assay: as §1, with “human N-terminal” for “human”, “MARK2” for “GSK3beta”, “691” for “420”, “KKKVSRSGLYRSPSMPENLNRPR” for “phospho-GS2 peptide”
[13] = molecular target: Mitogen-activated protein kinase kinase kinase 10 (Homo sapiens) (UniProt Q02779); assay: Inhibition of human MAP3K10 at 1 uM using histon H2B as substrate in presence of 33P-ATP by ProQinase assay
[14] = molecular target: Phosphatidylinositol 4-kinase type 2-alpha (Homo sapiens, UniProt Q9BTU6); assay: Inhibition of human PI4K2A using PI/PS as substrate by ADP-Glo assay
[15] = molecular target: Diacylglycerol kinase alpha (Homo sapiens) (UniProt P23743); assay: Inhibition of DGKalpha (unknown origin) at 1 uM
[16] = molecular target: Protein kinase C theta type (Homo sapiens) (UniProt Q04759); assay: Inhibition of human PKCtheta at 1 uM using 3xChocktide-PKC as substrate in presence of 33P-ATP by ProQinase assay
Protein kinase C theta type (Homo sapiens), sequence (Q04759 whole entry, looked up): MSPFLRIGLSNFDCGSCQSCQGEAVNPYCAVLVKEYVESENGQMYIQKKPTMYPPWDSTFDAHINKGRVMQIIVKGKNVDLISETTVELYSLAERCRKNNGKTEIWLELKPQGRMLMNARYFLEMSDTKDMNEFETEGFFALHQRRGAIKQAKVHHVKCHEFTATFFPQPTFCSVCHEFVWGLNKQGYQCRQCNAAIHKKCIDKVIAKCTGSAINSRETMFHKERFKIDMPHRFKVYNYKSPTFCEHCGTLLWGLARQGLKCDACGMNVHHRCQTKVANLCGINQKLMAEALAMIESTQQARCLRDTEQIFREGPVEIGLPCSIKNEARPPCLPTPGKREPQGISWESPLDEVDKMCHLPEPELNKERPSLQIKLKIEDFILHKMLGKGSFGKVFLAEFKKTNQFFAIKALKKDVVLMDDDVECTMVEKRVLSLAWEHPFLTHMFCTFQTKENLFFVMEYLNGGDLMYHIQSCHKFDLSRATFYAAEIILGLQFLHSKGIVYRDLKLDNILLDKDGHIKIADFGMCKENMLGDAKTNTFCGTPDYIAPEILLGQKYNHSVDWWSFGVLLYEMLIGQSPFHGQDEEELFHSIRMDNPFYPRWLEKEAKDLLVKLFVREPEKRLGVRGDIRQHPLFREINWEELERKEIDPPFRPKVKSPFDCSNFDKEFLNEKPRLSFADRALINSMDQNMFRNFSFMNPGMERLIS

[17] = molecular target: Phosphatidylinositol 4-kinase beta (Homo sapiens, UniProt Q9UBF8); assay: Inhibition of PI4Kbeta (unknown origin) using D-myo-PtdIns as substrate incubated for 45 mins by ADP-Glo assay
Method in brief: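 PI4Kα: 1 nM enzyme, 72 μM ATP, 25 μM PtdIns. PI4Kβ: 2 nM enzyme, 220 μM ATP, 50 μM PtdIns. Reactions ran 45 min at ambient temperature; ADP-Glo reagent was added for 40 min, then detection reagent for 30 min, then luminescence was read.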

[18] = molecular target: Mitogen-activated protein kinase 3 (Homo sapiens) (UniProt P27361); assay: Inhibition of recombinant human N-terminal GST-tagged ERK1 (2 to 379 residues) expressed in Escherichia coli assessed as remaining activity at 1 uM using MBP as substrate incubated for 30 mins in presence of [gamma-33P]ATP by filter binding method relative to control
[19] = molecular target: Casein kinase 2 (Homo sapiens) (UniProt P67870+P68400+P19784+Q8NEV1); assay: Inhibition of CK2 (unknown origin) assessed as remaining activity at 1 uM relative to control; type: protein assay
Method in brief: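 Dundee panel of 140 protein kinases, tested at a single 1 μM concentration. Each assay was run in triplicate. Remaining activity is expressed relative to a control reaction without inhibitor, as mean ± S.D. Conditions for each kinase were those of the screening centre.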

[20] = molecular target: cGMP-dependent protein kinase 2 (Homo sapiens) (UniProt Q13237); assay: Inhibition of human PRKG2 at 1 uM using RBER-GSK3 as substrate in presence of 33P-ATP by ProQinase assay
cGMP-dependent protein kinase 2 (Homo sapiens), sequence (Q13237 whole entry): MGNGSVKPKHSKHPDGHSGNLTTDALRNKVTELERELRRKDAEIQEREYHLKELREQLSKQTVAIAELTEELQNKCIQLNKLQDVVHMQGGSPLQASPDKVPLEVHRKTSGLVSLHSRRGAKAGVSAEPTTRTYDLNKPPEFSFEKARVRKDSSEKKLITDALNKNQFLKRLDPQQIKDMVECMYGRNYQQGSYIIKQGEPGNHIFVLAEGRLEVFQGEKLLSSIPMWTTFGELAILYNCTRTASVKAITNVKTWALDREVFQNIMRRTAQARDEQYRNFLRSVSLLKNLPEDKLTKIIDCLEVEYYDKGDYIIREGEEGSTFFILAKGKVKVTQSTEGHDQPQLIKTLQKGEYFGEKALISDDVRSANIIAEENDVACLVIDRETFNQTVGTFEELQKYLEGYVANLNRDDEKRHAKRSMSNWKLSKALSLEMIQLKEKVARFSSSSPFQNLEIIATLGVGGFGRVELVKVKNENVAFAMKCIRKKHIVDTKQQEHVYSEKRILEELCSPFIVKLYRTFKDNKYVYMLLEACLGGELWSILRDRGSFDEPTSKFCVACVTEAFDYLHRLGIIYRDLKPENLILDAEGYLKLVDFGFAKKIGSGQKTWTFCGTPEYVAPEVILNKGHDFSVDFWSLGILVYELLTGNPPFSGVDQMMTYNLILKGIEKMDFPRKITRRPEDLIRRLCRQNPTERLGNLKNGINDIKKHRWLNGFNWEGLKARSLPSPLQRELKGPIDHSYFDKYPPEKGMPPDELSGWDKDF

Serine/threonine-protein kinase SIK2 (Homo sapiens), sequence (Q9H0K1 whole entry, looked up, the tested form may be a part): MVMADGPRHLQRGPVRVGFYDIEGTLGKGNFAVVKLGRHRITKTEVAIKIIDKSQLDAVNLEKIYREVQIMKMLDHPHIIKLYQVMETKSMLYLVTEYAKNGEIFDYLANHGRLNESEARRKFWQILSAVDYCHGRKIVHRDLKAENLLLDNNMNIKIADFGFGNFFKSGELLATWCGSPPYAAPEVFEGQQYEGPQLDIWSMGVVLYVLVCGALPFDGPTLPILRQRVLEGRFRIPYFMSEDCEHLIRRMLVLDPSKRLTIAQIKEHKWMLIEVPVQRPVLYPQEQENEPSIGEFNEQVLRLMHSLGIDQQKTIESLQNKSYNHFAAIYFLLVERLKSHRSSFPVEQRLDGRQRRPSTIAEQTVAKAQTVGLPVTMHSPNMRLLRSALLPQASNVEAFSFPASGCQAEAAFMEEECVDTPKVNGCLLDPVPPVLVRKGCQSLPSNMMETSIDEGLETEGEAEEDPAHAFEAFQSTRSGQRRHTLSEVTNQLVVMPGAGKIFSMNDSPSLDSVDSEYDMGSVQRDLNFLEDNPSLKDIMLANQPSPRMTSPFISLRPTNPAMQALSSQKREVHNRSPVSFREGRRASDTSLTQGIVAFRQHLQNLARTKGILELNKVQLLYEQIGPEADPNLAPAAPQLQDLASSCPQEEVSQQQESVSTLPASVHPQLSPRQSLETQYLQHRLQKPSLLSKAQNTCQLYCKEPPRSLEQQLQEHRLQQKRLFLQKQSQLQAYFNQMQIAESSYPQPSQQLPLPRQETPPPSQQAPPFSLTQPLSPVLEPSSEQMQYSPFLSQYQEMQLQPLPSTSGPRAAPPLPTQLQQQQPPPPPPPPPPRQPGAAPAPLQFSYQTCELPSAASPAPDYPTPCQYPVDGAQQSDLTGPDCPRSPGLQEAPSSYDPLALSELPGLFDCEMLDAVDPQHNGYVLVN

Q: With CC(C)(O)CNc1ncc(-c2ccnc(Nc3ccnc(Cl)c3)n2)c(CC2CC2)n1 as the compound, how does the inhibition [1] read?
A: Its inhibition is “inactive”.

Q: What about the Activity [2] of the same compound?
A: Its Activity is 109%.

Q: What about the inhibition [3] of the same compound?
A: The inhibition was “inactive”.

Q: What about the Activity [4] of the same compound?
A: The Activity was 125%.

Q: And the Activity [5]?
A: Its Activity is 51%.

Q: What about the inhibition [6] of the same compound?
A: The inhibition was “inactive”.

Q: And the inhibition [7]?
A: Its inhibition is “inactive”.

Q: And the inhibition [8]?
A: Its inhibition is “inactive”.

Q: And the inhibition [9]?
A: The inhibition was “inactive”.

Q: What about the inhibition [10] of the same compound?
A: The inhibition was “inactive”.

Q: And the inhibition [11]?
A: The inhibition was “inactive”.

Q: And the Activity [12]?
A: The Activity was 108%.

Q: And the inhibition [13]?
A: The inhibition was “inactive”.

Q: And the IC50 [14]?
A: Its IC50 is over 10 µM.

Q: And the inhibition [15]?
A: Its inhibition is “inactive”.

Q: And the inhibition [16]?
A: The inhibition was “inactive”.

Q: What about the IC50 [17] of the same compound?
A: The IC50 was 1.07 µM.

Q: And the Activity [18]?
A: Its Activity is 108%.

Q: What about the Activity [19] of the same compound?
A: The Activity was 111%.

Q: What about the inhibition [20] of the same compound?
A: The inhibition was “inactive”.
